The results in this text go back to PubChem BioAssay.

The nature of assay [1]: inhibitors of TNFa-induced NFkB p65 translocation, primary screen, imaging, HUVEC, MLSMR starter and 10KST1 sets (AID 438;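 active = inhibition above 20% together with a positive visual image hit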;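 also: compound added about 3h40 before a 20 min TNFalpha stimulation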;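 as to inhibition: signal is the nuclear over cytoplasmic p65 intensity ratio per well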). As to conditions: HUVEC TNFa-induced p65 nuclear translocation; cell count: measured here: nuclei count (cytotoxicity indicator), at 2.08 µM; inhibition: at 2 µM, stronger effect = higher value, 0% TNFa-plus-vehicle, 100% no-TNFa wells.
Assay [2] in a line: reduction of polyQ htt aggregates in cells – imaging, exon1htt(103Q)mCFP cells, high-content imaging, primary screen (AID 483).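 Also: compound exposure lasted 3 days before fixation.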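 As to nuclei count: percent of the per-plate median nuclei count of sample wells.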 As to conditions: exon1htt(103Q)mCFP cell line, aggregate imaging, at 2 µM; inhibition of aggregation: stronger effect = higher value; nuclei count: measured here: cell count, toxicity.
Assay [3] can be described thus: endothelial E-selectin expression blockers – imaging, HUVEC, immunofluorescence, MLSMR starter and 10KST1 sets, primary screen (AID 487;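 active = visually confirmed hit in the image check and inhibition above 20%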;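 as to inhibition: signal is fraction of cell area covered by stained E-selectin grains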;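 as to nuclei count: 100% = median nuclei count of all wells on the same plate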). As to conditions: HUVEC TNFalpha-induced E-selectin immunofluorescence imaging, at 2 µM; inhibition: stronger effect = higher value; nuclei count: measured here: cell number, toxicity.
Assay [4] has as its target Voltage-gated potassium channel subunit beta-2 (Rattus norvegicus) (UniProt P62483). Put plainly: inhibitors of rat Kvbeta2 reductase activity – biochemical, NADPH fluorescence, primary screen (AID 622;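 active = fluorescence slope higher than the sample average by over 3 SD, cut at about -0.22 in these data, passing the limit was not always enough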;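 also: slope of raw intensity against log time taken from 70 to 1610 s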). As to conditions: recombinant KvBeta, 4-cyanobenzaldehyde reduction, at 10 µM, stronger effect = higher value.
Assay [5] shares this target. In words: enhancers of rat Kvbeta2 NADPH turnover – biochemical, NADPH fluorescence, primary screen (AID 623;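 active = NADPH fluorescence slope more negative than the mean of all samples by about 3 SD, 99.7% confidence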;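 also: fluorescence intensity change per second fitted from 20 to 320 s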). Conditions: Recombinant KvBeta, NADPH fluorescence decrease slope, 10 min; at 10 µM; stronger effect = lower value.
In assay [6] the target is Muscarinic acetylcholine receptor M4 (Homo sapiens) (UniProt P08173). In words: M4-linked GIRK flux change, two-sided – cell-based, HEK293 M4/GIRK, thallium flux, BTC-AM, M4 allosteric agonist project, primary screen (AID 625;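 active = fluorescence slope after compound addition differing from the mean of all tested samples at 99.7% confidence, mostly higher but some lower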;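 also: thallium influx through GIRK channels coupled to M4 in HEK293 cells with BTC-AM dye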). Conditions: at 10 µM, actives lie on both sides. The procedure, abridged: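 assay system = HEK293 cells with M4 receptor and GIRK channels | medium = pH 7.3 thallium assay buffer | doses = 10 µM final, single point | timing = cells overnight at 37 °C, BTC-AM loading 1 h, reads 2 min total | signal = BTC-AM fluorescence, 1 Hz kinetic reads | read-out = post-addition slope, 15–24 s, of baseline-normalized fluorescence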
Chain of Muscarinic acetylcholine receptor M4 (Homo sapiens) (P08173 whole entry, looked up): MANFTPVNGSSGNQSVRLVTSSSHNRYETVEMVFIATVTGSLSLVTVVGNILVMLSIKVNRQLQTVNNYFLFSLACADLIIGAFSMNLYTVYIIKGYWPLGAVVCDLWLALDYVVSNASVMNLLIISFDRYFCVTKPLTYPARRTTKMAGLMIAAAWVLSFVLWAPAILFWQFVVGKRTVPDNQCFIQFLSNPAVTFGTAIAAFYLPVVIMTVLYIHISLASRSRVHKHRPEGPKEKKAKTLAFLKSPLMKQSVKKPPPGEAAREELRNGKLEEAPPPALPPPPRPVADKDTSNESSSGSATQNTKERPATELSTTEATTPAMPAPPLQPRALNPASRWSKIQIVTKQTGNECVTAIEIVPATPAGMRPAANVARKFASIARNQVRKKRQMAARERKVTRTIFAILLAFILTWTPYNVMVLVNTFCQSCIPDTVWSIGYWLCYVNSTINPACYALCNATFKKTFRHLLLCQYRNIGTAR

Assay [7] can be described thus: blockers of RIG-like receptor reporter activation – cell-based, Sendai virus stimulus, luciferase, 10K MLSCN set, TLR/RLR signaling modifier project, primary screen (AID 602276;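 active = inhibition at or above 50% at 10 µM; inactive = inhibition below 50%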;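 also: firefly luciferase from ISG56 promoter only with Renilla not read in this screen; 0% = Sendai virus plus DMSO and 100% = medium plus DMSO without virus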). As to conditions: HEK293 RL24 IRF3 luciferase reporter, at 10 µM, stronger effect = higher value.
The nature of assay [8]: TLR3 IRF3 reporter activation blockers – cell-based, poly I:C stimulus, luciferase, 10K MLSCN set, primary screen (AID 602277;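 active = inhibition of the reporter signal at or above 50%; inactive = inhibition below 50%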). As to conditions: HEK293-TLR3 RL24 IRF3 luciferase reporter, at 10 µM, stronger effect = higher value.

Active and inactive are the calls of the source.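 The calls were made as follows, unless noted: active = visual image review flags a hit and inhibition of aggregation exceeds 20%; inconclusive = visual hit but inhibition at or below 20%; inactive = no hit on visual image review.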

Chain of Voltage-gated potassium channel subunit beta-2 (Rattus norvegicus) (P62483 whole entry, looked up): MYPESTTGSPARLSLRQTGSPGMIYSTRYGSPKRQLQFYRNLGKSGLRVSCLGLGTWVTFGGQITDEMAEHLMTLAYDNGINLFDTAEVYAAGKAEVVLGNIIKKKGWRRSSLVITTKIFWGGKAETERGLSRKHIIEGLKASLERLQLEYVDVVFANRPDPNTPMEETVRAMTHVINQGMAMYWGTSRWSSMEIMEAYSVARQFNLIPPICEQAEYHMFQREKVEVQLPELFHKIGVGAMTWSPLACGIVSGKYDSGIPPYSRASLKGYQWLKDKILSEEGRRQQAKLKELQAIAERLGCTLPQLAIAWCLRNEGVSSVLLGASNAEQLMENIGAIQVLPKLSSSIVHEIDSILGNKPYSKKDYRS

In the case of `Nc1c(Sc2ccccc2)c(=O)[nH]c(=O)n1Cc1ccccc1`, the cell count in assay [1] came to 254. In addition, the inhibition in assay [1] was 7.4% (inactive); in assay [3] it was -3.2% (inactive); in assay [7] it was -0.235% (inactive); in assay [8], -2.56% (inactive). Also, the inhibition of aggregation in assay [2] is -8.5% (inactive). Further, the figures for the nuclei count in assay [2] and in assay [3] were 92.6% and 78.6%, respectively. Moreover, the fluorescence slope is -0.249 (inactive) in assay [4] and 0.00651 (inactive) in assay [6]. In addition, in assay [5], the NADPH fluorescence slope is -4.4e-06 (inactive).

Turning to `CC1CCN(C(=O)Cn2c(=O)oc3ccccc32)CC1`, in assay [1], the cell count worked out at 322. Further, the inhibition in assay [1] is -0.6% (inactive); in assay [3], -222% (inactive); in assay [7], -14.5% (inactive); in assay [8] it was -12.5% (inactive). Besides, the inhibition of aggregation in assay [2] was 15.4% (inactive). The nuclei count in assay [2] turned out to be 100%; in assay [3] it was 104%. The fluorescence slope was -0.57 (inactive) in assay [4] and 0.00554 (inactive) in assay [6]. Also, in assay [5], the NADPH fluorescence slope was 4.8e-06 (inactive).

As to `COc1ccc(C(=O)Nn2c(SCC(=O)NCC3CCCO3)nc3ccccc3c2=O)cc1` (centres undefined), the cell count in assay [1] came out at 512. The inhibition in assay [1] was -3.6% (inactive); in assay [3] it was -60.6% (inactive); in assay [7], 15.1% (inactive); in assay [8], 49.1% (inactive). In assay [2], the inhibition of aggregation was 13.2% (inactive). Besides, the nuclei count in assay [2] turned out to be 103%; in assay [3], 106%. Moreover, the fluorescence slope was -0.511 (inactive) in assay [4] and 0.00522 (inactive) in assay [6]. In addition, the NADPH fluorescence slope in assay [5] was -6.1e-05 (inactive).

Consider `O=C(O)c1[nH]nc2c1COc1ccccc1-2`, for which the cell count in assay [1] worked out at 308. The inhibition was 13.1% (inactive) in assay [1], 14.8% (inactive) in assay [3], 14.5% (inactive) in assay [7] and 22.3% (inactive) in assay [8]. The inhibition of aggregation in assay [2] is -9.9% (inactive). Besides, the nuclei count in assay [2] is 97%; in assay [3], 102%. Besides, the fluorescence slope in assay [4] is -0.551 (inactive); in assay [6] it was 0.00437 (inactive). The NADPH fluorescence slope in assay [5] is -0.000118 (inactive).

For `Cc1cc(C(=O)Nc2cc(C)n(Cc3ccc(Cl)cc3)n2)no1`, the cell count in assay [1] was 240. Further, the inhibition in assay [1] was 9.5% (inactive); in assay [3] it was -39.5% (inactive); in assay [7], -11.3% (inactive); in assay [8], -27.1% (inactive). Besides, the inhibition of aggregation in assay [2] was -10.6% (inactive). The results for the nuclei count in assay [2] and in assay [3] were 98.8% and 88.4%, respectively. Moreover, the fluorescence slope in assay [4] was -0.483 (inactive); in assay [6] it was 0.0053 (inactive). Besides, the NADPH fluorescence slope in assay [5] is -1.4e-05 (inactive).

For the compound `Cc1cccc(CS(=O)(=O)Cc2ccc(C(=O)NCC3CCCO3)o2)c1` (centres undefined), in assay [1], the cell count turned out to be 450. The inhibition was 4.5% (inactive) in assay [1], -36.2% (inactive) in assay [3], -2% (inactive) in assay [7] and 8.02% (inactive) in assay [8]. In addition, the inhibition of aggregation in assay [2] is 13.6% (inactive). Moreover, the values for the nuclei count in assay [2] and in assay [3] were 99.3% and 112%, respectively. Also, the fluorescence slope in assay [4] was -0.582 (inactive); in assay [6], 0.00601 (inactive). Moreover, the NADPH fluorescence slope in assay [5] was 9.9e-06 (inactive).

Consider `Cc1nn(-c2ccccc2)c(Cl)c1C1C(C#N)=C(N)OC2=C1C(=O)CC(C)(C)C2` (centres undefined), for which the cell count in assay [1] turned out to be 378. The inhibition in assay [1] is 5.6% (inactive); in assay [3], -110% (inactive); in assay [7], 6.31% (inactive); in assay [8], 31.1% (inactive). Moreover, the inhibition of aggregation in assay [2] is -4.8% (inactive). Besides, the nuclei count in assay [2] worked out at 100%; in assay [3], 113%. The fluorescence slope in assay [4] was -0.577 (inactive); in assay [6], 0.00783 (inactive). The NADPH fluorescence slope in assay [5] is -3.7e-05 (inactive).

On to `COc1ccccc1NC(=O)C(O)C(O)C(=O)Nc1ccccc1OC` (centres undefined), for which the cell count in assay [1] was determined as 350. The inhibition in assay [1] was 8.6% (inactive); in assay [3], -101% (inactive); in assay [7] it was -7.84% (inactive); in assay [8], -0.666% (inactive). Moreover, the inhibition of aggregation in assay [2] is 2.9% (inactive). Further, the nuclei count in assay [2] was 84.5%; in assay [3], 101%. The fluorescence slope is -0.351 (inactive) in assay [4] and 0.00694 (inactive) in assay [6]. The NADPH fluorescence slope in assay [5] was -4.1e-05 (inactive).

Regarding `CCOC(=O)c1nnn(CC(=O)Nc2cccc(OC)c2)c1C(=O)OCC`, the cell count in assay [1] was found to be 395. Also, the inhibition in assay [1] was 8% (inactive); in assay [3] it was -10.7% (inactive); in assay [7] it was 9.94% (inactive); in assay [8], 14.1% (inactive). For the same compound, in assay [2], the inhibition of aggregation is 20.4% (inactive). Besides, the nuclei count in assay [2] came out at 89%; in assay [3] it was 106%. Moreover, the fluorescence slope in assay [4] was -0.416 (inactive); in assay [6], 0.00731 (inactive). Also, in assay [5], the NADPH fluorescence slope is -3.9e-05 (inactive).

For `O=C(NC(NC1CCS(=O)(=O)C1)C(=O)c1cccs1)c1ccccc1` (centres undefined), in assay [1], the cell count was found to be 269. For the same compound, the inhibition is 3.9% (inactive) in assay [1], 12.8% (inactive) in assay [3], 7.41% (inactive) in assay [7] and 18.4% (inactive) in assay [8]. Also, the inhibition of aggregation in assay [2] is 0.8% (inactive). In addition, the nuclei count in assay [2] was found to be 101%; in assay [3] it was 96.3%. Also, the fluorescence slope is -0.572 (inactive) in assay [4] and 0.00591 (inactive) in assay [6]. Moreover, in assay [5], the NADPH fluorescence slope was -2.1e-05 (inactive).

Consider `Cc1ccc(S(=O)(=O)NCCc2ccncc2)cc1`, for which the cell count in assay [1] came out at 560. In addition, the inhibition in assay [1] is -1.9% (inactive); in assay [3] it was -47.2% (inactive); in assay [7], 7.81% (inactive); in assay [8] it was 17.1% (inactive). Moreover, the inhibition of aggregation in assay [2] was 6.8% (inactive). For the same compound, the values for the nuclei count in assay [2] and in assay [3] were 92.8% and 106%, respectively. For the same compound, the results for the fluorescence slope in assay [4] and in assay [6] were -0.578 (inactive) and 0.00601 (inactive), respectively. For the same compound, in assay [5], the NADPH fluorescence slope is -5.6e-05 (inactive).

`CCOC(=O)C1CCN(C(=O)Nc2ccc3snnc3c2)CC1`: the cell count in assay [1] stood at 408. Moreover, the inhibition is 5.7% (inactive) in assay [1], -38.5% (inactive) in assay [3], 13.9% (inactive) in assay [7] and 10.8% (inactive) in assay [8]. Further, in assay [2], the inhibition of aggregation was 5% (inactive). Moreover, the nuclei count stood at 89.8% in assay [2] and 107% in assay [3]. The fluorescence slope in assay [4] is -0.206 (inactive); in assay [6], 0.00565 (inactive). Also, the NADPH fluorescence slope in assay [5] was -2.9e-05 (inactive).

Consider `CCOc1cccc(Oc2ccc(C(F)(F)F)cn2)c1`, for which the cell count in assay [1] was found to be 664. The inhibition in assay [1] was -8% (inactive); in assay [3], 8.4% (inactive); in assay [7], 5.91% (inactive); in assay [8], 3.43% (inactive). For the same compound, the inhibition of aggregation in assay [2] was -17.4% (inactive). The nuclei count is 120% in assay [2] and 97.3% in assay [3]. The values for the fluorescence slope in assay [4] and in assay [6] were -0.526 (inactive) and 0.00424 (inactive), respectively. Besides, in assay [5], the NADPH fluorescence slope was 1.7e-05 (inactive).

On to `CCN1CCN(c2c(Cl)cccc2NC(=O)c2ccco2)CC1`, for which the cell count in assay [1] is 248. Besides, the inhibition was 10.6% (inactive) in assay [1], -12.4% (inactive) in assay [3], 1.94% (inactive) in assay [7] and 29.2% (inactive) in assay [8]. Besides, the inhibition of aggregation in assay [2] is -8.4% (inactive). In addition, the nuclei count worked out at 77.9% in assay [2] and 84.2% in assay [3]. Moreover, the fluorescence slope was -0.531 (inactive) in assay [4] and 0.00466 (inactive) in assay [6]. For the same compound, the NADPH fluorescence slope in assay [5] was -2.5e-05 (inactive).
